The test system of test [1] is SiHa. Kind of test: Antiproliferative activity against human SiHa cells assessed as reduction in cell viability after 72 hrs by CellTiter-Glo assay. Type of test: functional, cell-based. An outline of the steps:
(§1)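 ATP-based luminescent viability readout. Cells were grown in DMEM with 10% FBS, 2 mM L-glutamine and penicillin-streptomycin at 37 °C, 5% CO2. 2 × 10^4 cells/well were seeded, then exposed the next day to 0–40 μM for 24, 48 or 72 h. % viability = 100 × treated/control. IC50 was fitted from a sigmoid dose-response curve. Run at least three times in quadruplicate; mean ± SEM.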

In test [2] the test system is Ca-Ski. Description: Cell cycle arrest in human CaSki cells assessed as accumulation at G0/G1 phase at 4 uM after 72 hrs by propidium iodide staining based flow cytometric analysis (reference value: 77.6%). The class given is functional. (In general: A flow cytometer gives signals particle by particle.)
Test [3] has as its target Protein E6 (Human papillomavirus 16) (UniProt P03126). Description: Inhibition of Human papillomavirus type16 derived E6 in human CaSki cells assessed as increase in p21 protein expression at 2 to 4 uM after 48 hrs by Western blot analysis. Type of test: cell-based. Conditions: Ca-Ski. A digest of the protocol: (§2)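 Cells were seeded at 1 × 10^6 per 100 mm dish and treated next day with 2 or 4 μM for 48 h. They were trypsinised, PBS-washed and lysed in RIPA with protease inhibitors. Equal protein was run on SDS-PAGE and transferred to PVDF. Primary antibodies were used at 1:500, with BSA 3% for blocking and antibodies for CK2α, Rb and pRb, otherwise 5% milk in TBST. HRP secondary at 1:2000, chemiluminescence detection.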
(In general: A western blot detects proteins with antibodies after separation by electrophoresis.)

Test [4] deals with SiHa. Description: Inhibition of colony formation in human SiHa cells at 2 to 4 uM afer 1 week by crystal violet staining based assay. The class given is functional, cell-based. A digest of the protocol: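 Cells were grown in DMEM with 10% FBS, seeded at 1 × 10^3 cells/ml in six-well plates, incubated overnight, then exposed to 2 or 4 μM at 37 °C under 5% CO2 for one week. Colonies were fixed with 4% paraformaldehyde, stained with 0.5% crystal violet and photographed.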

For test [5], the system named is Ca-Ski. Kind of test: Antiproliferative activity against human CaSki cells assessed as reduction in cell viability after 24 hrs by CellTiter-Glo assay. The class given is functional, cell-based. An outline of the steps: as §1
(ATP-based viability assays read luminescence as a measure of living cells.)

For test [6], the system named is SiHa. Description: Induction of apoptosis in human SiHa cells assessed as early apoptotic cells at 4 uM after 24 hrs by Annexin V-FITC/PI double staining based flow cytometric analysis (reference value: 5.4%). The class given is functional.
In test [7] the test system is SiHa. Kind of test: Cell cycle arrest in human SiHa cells assessed as increase in accumulation at G0/G1 phase at 4 uM incubated for 24 hrs by propidium iodide staining based flow cytometric analysis. The class given is functional. An outline of the steps:
(§3)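 Cells in DMEM with 10% FBS, 2 mM L-glutamine, pen-strep, 37 °C, 5% CO2; seeded and left overnight, then treated at 4 μM with DMSO as control. Harvested by trypsin at 24, 48 or 72 h, fixed in chilled 70% ethanol 30 min on ice, RNase A (1 mg/mL) 30 min at room temperature, PI (20 μg/mL). Flow cytometry, ≥10 000 events, G0/G1, S, G2/M fractions; mean ± SEM.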

For test [8], the system named is HeLa. Kind of test: Cell cycle arrest in human HeLa cells assessed as accumulation at Sub G1 phase at 4 uM after 72 hrs by propidium iodide staining based flow cytometric analysis (reference value: 3.5%). Type of test: functional. A digest of the protocol:
(§4)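 Cells in DMEM/10% FBS at 37 °C, 5% CO2 were given 4 μM for 24, 48 or 72 h, with DMSO as control. After trypsinization they were fixed in chilled 70% ethanol on ice for 30 min, treated with RNase A (1 mg/mL) for 30 min at room temperature, and stained with PI (20 μg/mL). At least 10 000 events were read by flow cytometry to give sub-G1, G0/G1, S and G2/M fractions; mean ± SEM.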

For test [9], the system named is SiHa. Description: Cell cycle arrest in human SiHa cells assessed as accumulation at G2/M phase at 4 uM after 48 hrs by propidium iodide staining based flow cytometric analysis (reference value: 14.7%). The class given is functional. A digest of the protocol: as §3
Test [10] relates to Ca-Ski. Kind of test: Induction of apoptosis in human CaSki cells assessed as early apoptotic cells at 4 uM after 24 hrs by Annexin V-FITC/PI double staining based flow cytometric analysis (reference value: 12.2%). The class given is functional.
For test [11], the system named is SiHa. Kind of test: Induction of apoptosis in human SiHa cells assessed as viable cells at 4 uM after 24 hrs by Annexin V-FITC/PI double staining based flow cytometric analysis (reference value: 90.8%). Conditions: read-out: Activity. The class given is functional.
Test [12] has as its system SiHa. Description: Cell cycle arrest in human SiHa cells assessed as accumulation at G0/G1 phase at 4 uM after 72 hrs by propidium iodide staining based flow cytometric analysis (reference value: 72.8%). Type of test: functional. A digest of the protocol: as §4
In test [13] the target is T1, Homeobox protein SIX1 (Homo sapiens) (UniProt Q15475).
T1 sequence (whole entry): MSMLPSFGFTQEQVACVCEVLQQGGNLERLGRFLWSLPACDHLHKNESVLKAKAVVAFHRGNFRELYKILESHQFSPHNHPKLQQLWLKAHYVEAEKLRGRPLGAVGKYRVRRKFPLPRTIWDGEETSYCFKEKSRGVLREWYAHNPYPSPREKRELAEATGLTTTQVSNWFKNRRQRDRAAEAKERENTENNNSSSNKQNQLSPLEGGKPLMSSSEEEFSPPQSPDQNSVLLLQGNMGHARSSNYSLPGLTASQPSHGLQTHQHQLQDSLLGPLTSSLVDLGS
Description: Potency index, ratio for inhibition activity of apigenin to test compound for inhibition of SIX1 in human CaSki cells after 48 hrs by Western blot analysis. The class given is cell-based. The conditions noted are these: Ca-Ski. A digest of the protocol:
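Cells plated at 1 × 10^6 per 100 mm dish and treated next day for 48 h with test compound (2 or 4 μM) or apigenin (10, 20 or 40 μM). RIPA lysates with protease inhibitors; equal protein loaded for SDS-PAGE, then PVDF transfer. Blocked in 5% milk/TBST (3% BSA for CK2α); anti-SIX1 or anti-CK2α 1:500, HRP secondary 1:2000; chemiluminescent detection.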

Test [14] deals with HeLa. Kind of test: Induction of apoptosis in human HeLa cells assessed as early apoptotic cells at 4 uM after 24 hrs by Annexin V-FITC/PI double staining based flow cytometric analysis (reference value: 6.3%). The class given is functional.
The target of test [15] is Casein kinase II subunit alpha (Homo sapiens) (UniProt P68400). Description: Inhibition of CK2alpha in human HeLa cells at 2 to 4 uM after 48 hrs by Western blot analysis. The class given is cell-based. A digest of the protocol: as §2
Chain of Casein kinase II subunit alpha (Homo sapiens) (P68400 whole entry, looked up): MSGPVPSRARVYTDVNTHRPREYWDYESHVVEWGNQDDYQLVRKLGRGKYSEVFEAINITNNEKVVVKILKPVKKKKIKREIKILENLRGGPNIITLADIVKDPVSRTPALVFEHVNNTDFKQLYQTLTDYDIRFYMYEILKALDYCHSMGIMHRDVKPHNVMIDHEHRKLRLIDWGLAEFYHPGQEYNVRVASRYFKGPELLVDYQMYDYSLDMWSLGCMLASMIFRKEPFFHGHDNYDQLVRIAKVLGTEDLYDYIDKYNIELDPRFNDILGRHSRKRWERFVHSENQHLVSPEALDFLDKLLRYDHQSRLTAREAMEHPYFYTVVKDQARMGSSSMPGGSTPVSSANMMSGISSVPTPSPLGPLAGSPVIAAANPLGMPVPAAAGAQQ
For a further test, the system named is C-33-A. Kind of test: Antiproliferative activity against human C33A cells assessed as reduction in cell viability after 72 hrs by CellTiter-Glo assay. The class given is functional, cell-based. An outline of the steps: as §1
The target of test [16] is Protein E6 (Human papillomavirus 16) (UniProt P03126). Description: Inhibition of Human papillomavirus type16 derived E6 in human SiHa cells assessed as increase in p53 protein expression at 2 to 4 uM after 48 hrs by Western blot analysis. Type of test: cell-based. A digest of the protocol: as §2
Chain of Protein E6 (Human papillomavirus 16) (P03126 whole entry): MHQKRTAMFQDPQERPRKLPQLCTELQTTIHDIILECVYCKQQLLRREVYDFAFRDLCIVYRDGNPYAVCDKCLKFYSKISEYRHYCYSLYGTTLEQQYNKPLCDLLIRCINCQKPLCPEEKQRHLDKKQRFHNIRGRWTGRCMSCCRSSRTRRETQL
The test system of test [17] is SiHa. Kind of test: Cell cycle arrest in human SiHa cells assessed as accumulation at G0/G1 phase at 4 uM after 48 hrs by propidium iodide staining based flow cytometric analysis (reference value: 72.7%). Type of test: functional. An outline of the steps: as §4
In test [18] the target is T2, Protein E7 (Human papillomavirus 16) (UniProt P03129).
T2 sequence (whole entry): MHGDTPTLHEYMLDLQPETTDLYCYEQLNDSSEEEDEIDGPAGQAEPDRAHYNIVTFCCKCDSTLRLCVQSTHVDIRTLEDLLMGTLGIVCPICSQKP
Description: Inhibition of Human papillomavirus type16 derived E7 in human SiHa cells assessed as decrease in phosphorylation of Rb at 2 to 4 uM after 48 hrs by Western blot analysis. Type of test: cell-based. A digest of the protocol:
as §2

Activity calls are given as the source filed them. The rule behind the calls is not given here.

Usually IC50 stands for the midpoint of a concentration-inhibition curve. With `O[C@]12C=C(c3nccc4c3[nH]c3ccccc34)[C@@H]3CCN(CCCC/C=C\CC1)C[C@@]31C[C@@H]3/C=C\CCCCN3[C@H]12` [MANZAMINE A], the IC50 is 4.1 µM in the test with SiHa [1], 33.6 µM with Ca-Ski [5] and 1.6 µM with C-33-A. In addition, the Activity was 81.7% in the test with Ca-Ski [2]; 13.7% with SiHa [6]; 24.3% in the test on HeLa [8]; 8.2% in the test with SiHa [9]; 16.9% in the test on Ca-Ski [10]; 78.6% in the test with SiHa [12]. Further, the Activity with HeLa [14] is 10.5%; in the test on SiHa [17], 86.4%. Further, the inhibition result (in [3]; with SiHa [4]; in test [15]; in test [16]; in [18]) was “Active” in each case. Also, the “fold change (FC)” value in the test on SiHa [7] is on record as 1.2. Also, the viability at 4 µM in the test with SiHa [11] was determined as 82.5%. Besides, the Ratio in test [13] amounted to 10.

(Values after ChEMBL document CHEMBL4602675, “The Marine Natural Product Manzamine A Inhibits Cervical Cancer by Targeting the SIX1 Protein” (J Nat Prod, 2020).)
